Laboratory results as given in ChEMBL document CHEMBL1138866, “Antitubercular nucleosides that inhibit siderophore biosynthesis: SAR of the glycosyl domain” (J Med Chem, 2006).
Values after ≈ are worked out from the molar mass of the structure shown.

How the values were obtained:
[1] = biological target: T1, Salicyl-AMP ligase / salicyl-S-ArCP synthetase (Mycobacterium tuberculosis, UniProt P71716); experiment: Inhibition of Mycobacterium tuberculosis MbtA by [32P]PPi-ATP exchange assay; details: read-out: Ki app
T1 sequence (P71716 whole entry): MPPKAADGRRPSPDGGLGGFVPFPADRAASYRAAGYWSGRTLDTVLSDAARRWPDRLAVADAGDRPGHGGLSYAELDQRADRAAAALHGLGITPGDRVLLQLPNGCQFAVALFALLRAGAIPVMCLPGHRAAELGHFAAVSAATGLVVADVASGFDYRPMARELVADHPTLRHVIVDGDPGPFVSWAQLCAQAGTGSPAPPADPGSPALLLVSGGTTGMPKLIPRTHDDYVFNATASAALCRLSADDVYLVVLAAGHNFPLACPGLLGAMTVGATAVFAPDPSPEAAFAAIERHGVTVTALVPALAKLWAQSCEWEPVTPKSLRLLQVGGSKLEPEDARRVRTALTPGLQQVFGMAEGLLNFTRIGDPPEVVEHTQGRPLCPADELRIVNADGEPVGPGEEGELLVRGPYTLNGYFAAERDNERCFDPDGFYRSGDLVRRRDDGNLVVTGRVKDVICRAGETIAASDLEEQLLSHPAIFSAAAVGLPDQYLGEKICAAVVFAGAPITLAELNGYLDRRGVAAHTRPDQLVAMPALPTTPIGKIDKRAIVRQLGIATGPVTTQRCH
Procedure, shortened: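 Native MbtA (His6-SUMO tag removed), 7 nM, with 250 μM salicylic acid, 10 mM ATP and 1 mM PPi in 75 mM Tris-HCl pH 7.5, 10 mM MgCl2, 2 mM DTT. Inhibitor in DMSO preincubated 10 min at 23 °C, then [32P]PPi added and run 20 min at 37 °C. Charcoal-bound γ-[32P]ATP counted; duplicate data fit to Morrison equation ([E] 7.0 nM) for KIapp.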

[2] = test system: Mycobacterium tuberculosis; experiment: Antitubercular activity against Mycobacterium tuberculosis H37Rv; type: functional
Procedure, shortened: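 Broth microdilution in iron-deficient GAST, in quadruplicate, with drugs from DMSO stocks and DMSO-treated control wells. Initial density 10^4–10^5 cells/assay, 37 °C, OD620 read at 10 and 14 days. MIC99 is the concentration giving complete growth inhibition.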

[3] = test system: Yersinia pseudotuberculosis; experiment: Inhibitory activity against Yersinia pseudotuberculosis ATCC 6902; type: functional
Procedure, shortened: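 Broth microdilution in triplicate in desferrated BHI (Chelex-treated plus 200 μM 2,2′-dipyridyl), with or without 150 μM FeCl3 for iron-rich conditions. Initial density 10^3–10^4 cells/well, compounds up to 100 μM, 1% DMSO control. Grown 24 h at 37 °C with shaking; OD600 read; MIC99.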

Row | SMILES | Ki [1] [nM] | MIC99 [2] [µM] | MIC99 [3] [µM]
1 | Nc1ncnc2ncn([C@@H]3C[C@H](COS(=O)(=O)NC(=O)c4ccccc4O)[C@@H](O)[C@H]3O)c12 | 2.3 | 1.56 (≈ 0.725 µg/mL) | > 100
2 | Nc1ncnc2ncn([C@@H]3O[C@H](CNS(=O)(=O)NC(=O)c4ccccc4O)[C@@H](O)[C@H]3O)c12 | 3.7 | 0.19 (≈ 0.0884 µg/mL) | –
3 | Nc1ncnc2ncn([C@@H]3O[C@H](COS(=O)(=O)NC(=O)c4ccccc4O)[C@@H](O)[C@H]3O)c12 | – | 0.29 (≈ 0.135 µg/mL) | 20 (≈ 9.33 µg/mL)
4 | Nc1ncnc2ncn(COCCOS(=O)(=O)NC(=O)c3ccccc3O)c12 | 16700 | > 200 | > 100
5 | Nc1ncnc2ncn([C@H]3C=C[C@@H](COS(=O)(=O)NC(=O)c4ccccc4O)C3)c12 | 830 | > 200 | > 100
6 | Nc1ncnc2ncn([C@H]3CC[C@@H](COS(=O)(=O)NC(=O)c4ccccc4O)C3)c12 | 61 | > 200 | –
7 | Nc1ncnc2ncn([C@@H]3O[C@H](COS(=O)(=O)NC(=O)c4ccccc4O)C[C@H]3O)c12 | 3.2 | 1.56 (≈ 0.703 µg/mL) | 80 (≈ 36 µg/mL)
8 | Nc1ncnc2ncn([C@H]3C[C@H](O)[C@@H](COS(=O)(=O)NC(=O)c4ccccc4O)O3)c12 | 3.5 | – | –
9 | NNC(=O)c1ccncc1 [ISONIAZID] | – | 0.18 (≈ 0.0247 µg/mL) | –
